Experimental data gathered from unrelated publications.
Protocols differ between the studies behind these lines.
Target: Megakaryocyte-associated tyrosine-protein kinase (MATK, Homo sapiens, UniProt P42679)
One construct used (P42679 1-507): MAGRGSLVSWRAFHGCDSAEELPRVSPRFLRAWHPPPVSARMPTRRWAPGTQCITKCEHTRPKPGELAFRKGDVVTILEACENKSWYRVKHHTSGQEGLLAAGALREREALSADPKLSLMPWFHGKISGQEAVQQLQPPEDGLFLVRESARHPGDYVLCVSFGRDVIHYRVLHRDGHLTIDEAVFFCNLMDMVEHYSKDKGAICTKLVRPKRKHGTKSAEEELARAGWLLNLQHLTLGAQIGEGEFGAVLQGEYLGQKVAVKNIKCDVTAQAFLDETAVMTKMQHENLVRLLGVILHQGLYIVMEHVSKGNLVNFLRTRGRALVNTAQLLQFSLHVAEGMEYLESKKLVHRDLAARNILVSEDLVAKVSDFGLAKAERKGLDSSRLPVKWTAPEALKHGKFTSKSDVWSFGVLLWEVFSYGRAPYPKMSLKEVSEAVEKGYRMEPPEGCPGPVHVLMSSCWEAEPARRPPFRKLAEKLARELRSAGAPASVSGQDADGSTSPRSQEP

`COc1ccnn2ncc(-c3ccnc(N(C)C)n3)c12` gave a remaining binding of 100% (binding; 1 µM).
`O=C1CCc2cc(Nc3cc(OC4CCOCC4)c([N+](=O)[O-])cc3Cl)ccc2N1` has a remaining binding of 100% (cell-free assay; competition with immobilised ligand; 1 µM).
For `c1cnn2ncc(-c3ccnc(N4CCC45COC5)n3)c2c1`, the remaining binding was 87% (binding; 1 µM).
For `O=C(Nc1cnc(Oc2ccc(F)cc2)nc1)N1CCc2ncccc2[C@@H]1c1ccc(F)cc1`, the remaining binding was 80% (cell-free assay; competition with immobilised ligand; 1 µM).
The remaining binding of `CNC(=O)[C@@H]1CC[C@@H](n2c(-c3ccc4cnccc4c3)nc3ccc(C(=O)NCc4cccc(C(N)=O)c4)cc32)C1` is reported as 100% (binding; competition with immobilised ligand; 1 µM).
`CS(=O)(=O)N1CCCC(NC(=O)[C@H](CCC2CCCCC2)NC(=O)c2ccc(CNc3ncnc4c3nnn4-c3ccccc3)cc2)C1` (stereo partly drawn) has a remaining binding of 100% (cell-free assay; competition with immobilised ligand; 0.1 µM).
`O=C(NCCCN1CCOCC1)c1ccc(Nc2nccc(-c3cc4ccccc4s3)n2)cc1` has a remaining binding of 55% (binding; competition with immobilised ligand; 1 µM).
The remaining binding of `CN(C)c1nccc(-c2cnc3ncccn23)n1` is reported as 50% (binding; 1 µM).
The remaining binding of `CCN1CCN(Cc2ccc(C(=O)Nc3ccc(C)c(Oc4ccc5c(c4)CC(=O)N5)c3)cc2C(F)(F)F)CC1` is reported as 100% (binding; competition with immobilised ligand; 1 µM).
With `O=C(c1ccc(Nc2ncc(Cl)c(-c3cc4ccccc4s3)n2)cc1)N1CCC(N2CCCC2)CC1` the remaining binding was 47% (binding; competition with immobilised ligand; 1 µM).
With `CN(CCCC(F)(F)F)c1nccc(-c2cnn3ncccc23)n1` the remaining binding was 72% (binding; 1 µM).
`O=C(NCC1CCOCC1)c1n[nH]cc1NC(=O)c1c(F)cccc1F` gave a remaining binding of 79% (binding; competition with immobilised ligand; 1 µM).
With `O=C(N[C@H]1CCCCC/C=C\C2C[C@@]2(C(=O)O)NC(=O)[C@@H]2C[C@@H](Oc3ccncc3)CN2C1=O)OC1CCCC1` (stereo partly drawn) the remaining binding was 41% (binding; competition with immobilised ligand; 1 µM).
`COc1ncc2cc3ccccc3nc2c1C#N` has a remaining binding of 100% (cell-free assay; competition with immobilised ligand; 5 µM).
`N[C@H]1CCN(c2nccc(-c3cnn4ncccc34)n2)C1` has a remaining binding of 100% (binding; 1 µM).
With `COc1cnc(Nc2cccc(S(N)(=O)=O)c2)nc1N1CCN(c2ccccc2)C(=O)C1` the remaining binding was 79% (binding; competition with immobilised ligand; 1 µM).
`CO[C@@H](C)c1c(Nc2ccc([C@@H](N(C)C(=O)C3CCS(=O)(=O)CC3)C(F)(F)F)cc2)cnc2cc(Cl)nn12` has a remaining binding of 98% (cell-free assay; competition with immobilised ligand; 1 µM).
For `Cc1cnc(Nc2ccc(C(=O)N3CCC(N4CCCC4)CC3)cc2)nc1-c1cc2ccccc2s1`, the remaining binding was 30% (binding; competition with immobilised ligand; 1 µM).
`CN(C)c1nccc(-c2cnn3ncccc23)n1` has a remaining binding of 100% (binding; 1 µM).
With `C[C@@H](c1ccc(-n2cnc3c(N)ncnc32)cc1)N1CCc2nn(C)c(Cc3ccccc3)c2C1=O` the remaining binding was 69% (binding; competition with immobilised ligand; 0.1 µM).
`Cc1cc(NC(=O)c2cccc(S(F)(F)(F)(F)F)c2)cc(-n2ccn3nc(-c4cccnc4)cc23)c1` has a remaining binding of 100% (cell-free assay; competition with immobilised ligand; 1 µM).
